Laboratory results published in ChEMBL document CHEMBL1127831, “Synthesis and structure-activity relationships of new antitumor taxoids. Effects of cyclohexyl substitution at the C-3' and/or C-2 of taxotere (docetaxel)” (J Med Chem, 1994).
Converted amounts (≈) assume the structure as drawn.

Key:
[1] = Ratio of inhibition of the rate of microtubule disassembly by the compound to that of paclitaxel; assay type: functional
Summary of the method: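 Porcine brain tubulin, MAP-depleted on phosphocellulose, used at 9 μM in MES pH 6.8 buffer with glycerol, 6 mM MgCl2 and 1 mM GTP. Taxoid in ethanol (0.1–5 μM) was added, tubulin polymerized 30 min at 37 °C, then cooled to 6 °C. Depolymerization rate was taken from the turbidity (350 nm) decline slope. The IC50 for 50% rate decrease was divided by the paclitaxel IC50.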

P388 [2] = test: In vitro cytotoxicity against murine P388 leukemia cell line; assay type: functional, cell-based; conditions: Mus musculus
Summary of the method: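 P388 cells kept in RPMI 1640 with 10% foetal calf serum, 10 μM 2-mercaptoethanol, 2 mM L-glutamine and penicillin/streptomycin. Seeded at 1×10^5 cells/mL and grown 96 h with various taxoid concentrations, each in quadruplicate. Viability read by 16 h neutral red (0.02%) uptake, SDS lysis and OD at 540 and 346 nm. IC50 for 50% growth inhibition taken from three separate experiments.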

P388 [3] = test: In vitro cytotoxicity against murine P388 doxorubicin resistant leukemia cell line; assay type: functional, cell-based; conditions: Mus musculus
Summary of the method: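 P388/Dox cells grown in RPMI 1640 with 10% foetal calf serum, 2-mercaptoethanol, L-glutamine and antibiotics, with doxorubicin 1 μg/mL kept in the medium. Seeded at 1×10^5 cells/mL and exposed 96 h to a range of taxoid concentrations, quadruplicate points. Neutral red 0.02% added for 16 h, cells lysed in 1% SDS, OD read at 540 and 346 nm. IC50 = 50% growth inhibition, from three separate experiments.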

Structure (SMILES) | IC50 ratio [1] | IC50 (P388 [2]) [µg/mL] | IC50 (P388 [3]) [µg/mL]
CC(=O)O[C@@]12CO[C@@H]1C[C@H](O)[C@@]1(C)C(=O)[C@H](O)C3=C(C)[C@@H](OC(=O)[C@H](O)C(NC(=O)OC(C)(C)C)C4CCCCC4)C[C@@](O)([C@@H](OC(=O)C4CCCCC4)C12)C3(C)C (stereo not given in full) | 2 | 0.076 (≈ 0.0927 µM) | 3.6 (≈ 4.39 µM)
CC(=O)O[C@@]12CO[C@@H]1C[C@H](O)[C@@]1(C)C(=O)[C@H](O)C3=C(C)[C@@H](OC(=O)[C@H](O)[C@@H](NC(=O)OC(C)(C)C)c4ccccc4)C[C@@](O)([C@@H](OC(=O)c4ccccc4)[C@H]21)C3(C)C.O.O.O [DOCETAXEL] | 0.7 | 0.008 | 1.5
CC(=O)O[C@H]1C(=O)[C@@]2(C)C([C@H](OC(=O)C3CCCCC3)[C@]3(O)C[C@H](OC(=O)[C@H](O)C(NC(=O)c4ccccc4)c4ccccc4)C(C)=C1C3(C)C)[C@]1(OC(C)=O)CO[C@@H]1C[C@@H]2O (stereo not given in full) | 1.7 | 0.45 (≈ 0.523 µM) | 7.5 (≈ 8.72 µM)
CC(=O)O[C@@]12CO[C@@H]1C[C@H](O)[C@@]1(C)C(=O)[C@H](O)C3=C(C)[C@@H](OC(=O)[C@H](O)C(NC(=O)OC(C)(C)C)c4ccccc4)C[C@@](O)([C@@H](OC(=O)C4CCCCC4)C12)C3(C)C (stereo not given in full) | 0.85 | 0.09 (≈ 0.111 µM) | 6.3 (≈ 7.74 µM)
CC(=O)O[C@@]12CO[C@@H]1C[C@H](O)[C@@]1(C)C(=O)[C@H](O)C3=C(C)[C@@H](OC(=O)[C@H](O)C(NC(=O)OC(C)(C)C)C4CCCCC4)C[C@@](O)([C@@H](OC(=O)c4ccccc4)C12)C3(C)C (stereo not given in full) | 0.72 | 0.063 (≈ 0.0774 µM) | 3.1 (≈ 3.81 µM)
